The source of these data is publication PMC11452527 (Nature Communications, 2024).

Like-named read-outs stand apart in the source and are kept apart here.

One series deals with platelets. The note with it: cited from earlier work.
The target of series [1] is αIIbβ3. The note with it: cited from earlier work.
In another series the test system is platelets in whole blood. The experiment in a line: ADP-induced platelet aggregation in 1:1 diluted whole blood. Format: cell-based. The note with it: Homo sapiens, read-out: IC50agg.
The nature of series [2]: Plasma protein binding by rapid equilibrium dialysis. It is filed as in vitro ADME. The settings on record: human, platelet-free human plasma. On the technique in general: In equilibrium dialysis only unbound substance equilibrates across the membrane.
The target of series [3] is T1, αIIbβ3 (Homo sapiens, UniProt P05106+P08514). The experiment in a line: ODE model of inhibitor occupancy of αIIbβ3. The note with it: ODEs Eq 16-22.
T1 sequence (P08514 32-887 limits assumed): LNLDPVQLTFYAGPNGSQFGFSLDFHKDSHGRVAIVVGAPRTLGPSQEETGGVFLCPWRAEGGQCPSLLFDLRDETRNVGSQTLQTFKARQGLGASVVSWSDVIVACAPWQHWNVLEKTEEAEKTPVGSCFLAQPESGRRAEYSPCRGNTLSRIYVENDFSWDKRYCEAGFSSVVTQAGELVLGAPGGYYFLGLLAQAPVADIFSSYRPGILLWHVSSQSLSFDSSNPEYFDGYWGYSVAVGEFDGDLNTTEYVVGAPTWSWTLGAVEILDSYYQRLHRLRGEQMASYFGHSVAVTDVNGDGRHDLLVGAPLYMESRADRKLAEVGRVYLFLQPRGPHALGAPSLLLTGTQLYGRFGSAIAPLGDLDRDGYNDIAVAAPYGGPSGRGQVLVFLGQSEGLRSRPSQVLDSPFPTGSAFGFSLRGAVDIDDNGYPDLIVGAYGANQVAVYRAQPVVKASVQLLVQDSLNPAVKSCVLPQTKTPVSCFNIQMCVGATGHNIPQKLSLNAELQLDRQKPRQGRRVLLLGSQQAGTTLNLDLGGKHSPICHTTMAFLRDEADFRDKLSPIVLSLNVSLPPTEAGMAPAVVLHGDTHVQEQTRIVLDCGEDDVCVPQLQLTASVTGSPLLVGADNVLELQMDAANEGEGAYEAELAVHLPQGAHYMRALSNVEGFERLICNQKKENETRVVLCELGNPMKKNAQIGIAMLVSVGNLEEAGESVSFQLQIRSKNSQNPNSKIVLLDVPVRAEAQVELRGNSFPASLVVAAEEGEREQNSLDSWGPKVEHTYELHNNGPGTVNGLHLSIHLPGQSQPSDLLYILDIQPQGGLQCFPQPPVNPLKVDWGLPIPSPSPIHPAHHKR
T1 sequence (P08514 891-1039 partner limits assumed): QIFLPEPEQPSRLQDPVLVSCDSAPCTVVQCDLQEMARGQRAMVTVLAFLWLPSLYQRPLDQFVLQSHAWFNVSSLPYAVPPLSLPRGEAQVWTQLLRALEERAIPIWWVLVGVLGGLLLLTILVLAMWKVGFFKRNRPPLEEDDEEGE
T1 sequence (P05106 27-788): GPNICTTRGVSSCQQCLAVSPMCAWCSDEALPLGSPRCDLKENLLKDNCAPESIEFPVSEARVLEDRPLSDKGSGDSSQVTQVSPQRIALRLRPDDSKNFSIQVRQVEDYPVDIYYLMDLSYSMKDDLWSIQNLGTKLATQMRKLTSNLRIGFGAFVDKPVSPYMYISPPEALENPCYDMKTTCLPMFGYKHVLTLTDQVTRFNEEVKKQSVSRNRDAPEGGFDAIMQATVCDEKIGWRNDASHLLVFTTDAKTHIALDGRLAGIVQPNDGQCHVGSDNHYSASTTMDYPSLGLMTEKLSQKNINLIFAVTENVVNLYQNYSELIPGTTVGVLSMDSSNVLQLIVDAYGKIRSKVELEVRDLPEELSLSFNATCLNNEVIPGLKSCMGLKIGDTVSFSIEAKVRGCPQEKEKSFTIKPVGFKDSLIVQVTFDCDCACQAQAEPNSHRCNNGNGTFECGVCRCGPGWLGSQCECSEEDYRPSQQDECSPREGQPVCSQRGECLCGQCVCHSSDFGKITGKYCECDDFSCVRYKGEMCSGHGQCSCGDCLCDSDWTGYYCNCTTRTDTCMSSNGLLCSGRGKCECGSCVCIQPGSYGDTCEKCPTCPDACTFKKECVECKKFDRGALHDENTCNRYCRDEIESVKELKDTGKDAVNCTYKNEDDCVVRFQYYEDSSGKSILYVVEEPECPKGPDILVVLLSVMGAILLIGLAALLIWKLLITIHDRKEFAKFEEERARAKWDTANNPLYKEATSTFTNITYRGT
Series [4] deals with C57BL/6J mice. The experiment in a line: Thrombin-induced femoral vein thrombosis model. Format: in vivo, mouse. The settings on record: bolus tirofiban 0.025 μg/g, m-tirofiban 0.3 μg/g.
For a further series, the system named is human PRP. Kind of series: Thrombin-induced clot retraction in platelet-rich plasma. The settings on record: read-out: IC50clot. Format: cell-based.
Series [5] addresses T1, αIIbβ3. Kind of series: LIBS AP5 epitope exposure on platelet αIIbβ3. It is filed as cell-based. The settings on record: washed human platelets; tirofiban 0.17 μM, m-tirofiban 16 μM, Hr10 7.6 μM. The essentials:
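Washed platelets came from citrated blood of drug-free donors: PRP was spun with PGE1 (20 ng/ml final), washed in Ringer's citrate-dextrose, and resuspended in Tyrode's buffer (pH 7.4, 0.02% BSA, 1 mM Ca²⁺/Mg²⁺). Buffer or test compound was preincubated 20 min at RT without stirring, then ADP (20 µM) plus Alexa647-AP5 (10 µg/mL) was added for 30 min at RT. Samples were diluted, fixed in 2% paraformaldehyde, and read by flow-cytometric MFI. Mean + s.e., n = 4 donors.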

The test system of series [6] is C57BL/6J mice. The experiment in a line: Tail vein bleeding model. It is filed as in vivo, mouse. The settings on record: at the dose that suppressed femoral VT.

On to `N=C(N)c1ccc(C(=O)N[C@@H](Cc2ccc([N+](=O)[O-])cc2)C(=O)N2CCc3nn(CC(=O)O)cc3C2)cc1` [UR-2922], for which, in the series with platelets, the IC50clot/IC50agg ratio is reported as 20.63. Also, the Kd at αIIbβ3 [1] (read-out: mean Kd to αIIbβ3) was 0.3 nM.
Take `CCCCS(=O)(=O)N[C@@H](Cc1ccc(OCCCCC2CCNCC2)cc1)C(=O)O` [tirofiban]: the IC50 in the series with platelets in whole blood is 6 ± 0.58 nM; with human PRP, 162 ± 61 nM. This compound also returned a fraction unbound at 24 h, 2 µM in [2] of 0.413 ± 0.0303. Moreover, the Kd on αIIbβ3 [1] (read-out: Kd for pretreated (inactive) αIIbβ3) was 15 nM. The “concentration for 50% occupancy of αIIbβ3 (50% OCCL:T)” value on αIIbβ3 [3] (1:1 diluted whole blood) is reported as 26.5 nM; on αIIbβ3 [3] (undiluted whole blood) it was 38.0 nM. For the same compound, the “total accumulation of fibrin vs untreated” value with C57BL/6J mice [4] was “significant only at a p-value of 0.0606”. Besides, the “AP5 epitope expression above that seen with ADP (or thrombin) alone” value on αIIbβ3 [5] was “large increase”. The “bleeding time vs PBS” value in the series on C57BL/6J mice [6] is given as “prolonged bleeding time”. Besides, the “bleeding vs PBS” value with C57BL/6J mice [6] is listed as “significant bleeding”.
fibrinogen: the Kd on αIIbβ3 [1] (read-out: Kd,F of fibrinogen to αIIbβ3, assumed in ODE model ref 58) is 143 nM.

One may read the Kd as the free concentration of one partner at which half of the binding sites on the other are occupied at equilibrium, for simple one-to-one binding. Broadly, the fraction unbound is the share of the substance not bound to proteins or other matrix. A lower fraction unbound goes with little free substance.
